The text below walks through data of ChEMBL document CHEMBL1157028, “Synthesis and anti-inflammatory activity of novel (substituted)benzylidene acetone oxime ether derivatives: molecular modeling study” (Eur J Med Chem, 2010).

Data set [1] concerns Rattus norvegicus. The experiment in a line: Antiinflammatory activity in Wistar rat assessed as inhibition of carrageenan-induced paw edema at equimolar ip dose relative […] diclofenac sodium administered 1 hr before carrageenan challenge measured after 3 hrs relative to control. The data set is classed as functional. A digest of the protocol: (§1)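 Wistar rats (100–120 g), 5 per group, were dosed ip either at equimolar […] or at three graded doses to derive ED50. Vehicle-only rats served as controls. After 1 h, 0.05 mL 1% carrageenin in saline (made 24 h earlier) was injected subplantar into the right hind paw and saline into the left. At 3 h, rats were killed and both paws cut and weighed. Right-over-left % weight increase gave % oedema reduction versus control.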
A general note: The carrageenan paw model is a standard test of acute inflammation.

In data set [2] the test system is Rattus norvegicus. The experiment in a line: Antiinflammatory activity in ip dosed Wistar rat assessed as inhibition of carrageenan-induced paw edema administered 1 hr before carrageenan challenge measured after 3 hrs relative to control. In kind it is functional. The essentials:
as §1

Data set [3] relates to Rattus norvegicus. Kind of data set: Antiinflammatory activity in Wistar rat assessed as inhibition of carrageenan-induced paw edema at 45 mg/kg, ip administered 1 hr before carrageenan challenge measured after 3 hrs relative to control. In kind it is functional. The note with it: route intraperitoneal. The essentials:
as §1

Data set [4] concerns Rattus norvegicus. Kind of data set: Gastrointestinal toxicity in Wistar rat assessed as length of elongated ulcer at equimolar po dose relative […] diclofenac sodium qd for 5 days measured after 10 hrs last post dose. Conditions: in vivo. The data set is classed as organism-based. The essentials:
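Rats, 5 per group, were given oral equimolar doses ([…]) daily for 5 days. They were killed by ether overdose 10 h after the last dose. Stomachs were rinsed with saline, opened along the greater curvature and examined under a ×10 hand lens. Ulcer number and summed ulcer length were recorded per animal, and the mean was taken as ulcer index.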

Data set [5] can be described thus: Acute toxicity in ip dosed Wistar rat assessed as mortality after 24 hrs. The note with it: in vivo. In kind it is organism-based.
For data set [6], the system named is Mus musculus. Kind of data set: Analgesic activity in Swiss albino mouse assessed as inhibition of acetic acid-induced writhing at 100 mg/kg, po administered 2 hrs before acetic acid challenge measured after 20 mins relative to control. In kind it is functional. A digest of the protocol:
(§2)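 Swiss albino mice of either sex (20–25 g), in groups of 6, were housed at 22 ± 2 °C on a 12 h light/dark cycle. Drug was given orally and vehicle alone to negative controls. After 2 h, 0.2 mL 3% acetic acid was injected ip. Writhes were counted over 20 min, and % reduction in writhe number versus the control group was calculated.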
In general terms: An intraperitoneal irritant provokes the stretching counted in writhing tests.

Data set [7] concerns Mus musculus. The experiment in a line: Analgesic activity in Swiss albino mouse assessed as inhibition of acetic acid-induced writhing at 45 mg/kg, po administered 2 hrs before acetic acid challenge measured after 20 mins relative to control. The data set is classed as functional. The essentials: as §2
Data set [8] deals with Rattus norvegicus. The experiment in a line: Antiinflammatory activity in Wistar rat assessed as inhibition of carrageenan-induced paw edema at 30 mg/kg, ip administered 1 hr before carrageenan challenge measured after 3 hrs relative to control. The data set is classed as functional. The note with it: route intraperitoneal. A digest of the protocol:
as §1

Data set [9] deals with Rattus norvegicus. The experiment in a line: Antiinflammatory activity in Wistar rat assessed as inhibition of carrageenan-induced paw edema at 75 mg/kg, ip administered 1 hr before carrageenan challenge measured after 3 hrs relative to control. The note with it: route intraperitoneal. In kind it is functional. The essentials:
as §1

Data set [10] in a line: Therapeutic index, ED50 for antiinflammatory activity to LD50 for acute toxicity in Wistar rat. Conditions: read-out: TI.
Data set [11] relates to Rattus norvegicus. Kind of data set: Antiinflammatory activity in Wistar rat assessed as inhibition of carrageenan-induced paw edema at 37 mg/kg, ip administered 1 hr before carrageenan challenge measured after 3 hrs relative to control. In kind it is functional. The note with it: route intraperitoneal. A digest of the protocol: as §1
For data set [12], the system named is Mus musculus. The experiment in a line: Analgesic activity in Swiss albino mouse assessed as inhibition of acetic acid-induced writhing at 37 mg/kg, po administered 2 hrs before acetic acid challenge measured after 20 mins relative to control. In kind it is functional. A digest of the protocol: as §2
Data set [13] concerns Mus musculus. Kind of data set: Analgesic activity in Swiss albino mouse assessed as inhibition of acetic acid-induced writhing at 50 mg/kg, po administered 2 hrs before acetic acid challenge measured after 20 mins relative to control. In kind it is functional. The essentials: as §2
The test system of data set [14] is Rattus norvegicus. Kind of data set: Antiinflammatory activity in Wistar rat assessed as inhibition of carrageenan-induced paw edema at […], ip administered 1 hr before carrageenan challenge measured after 3 hrs relative to control. In kind it is functional. A digest of the protocol: as §1
The subject of data set [15] is Rattus norvegicus. The experiment in a line: Antiinflammatory activity in Wistar rat assessed as inhibition of carrageenan-induced paw edema at 50 mg/kg, ip administered 1 hr before carrageenan challenge measured after 3 hrs relative to control. In kind it is functional. The note with it: route intraperitoneal. A digest of the protocol: as §1

For `CC(/C=C/c1ccc(Cl)cc1)=N\OC(C)C(N)=O` (centres undefined), the “inhibition (INH)” value in data set [1] is 57.54%. Still for that read-out and setting: the figure for `COc1ccc(/C=C/C(C)=N/OCC(=O)Nc2ccccc2)cc1` is 42.91%. Same read-out and setting: the figure for `COc1ccc(/C=C/C(C)=N/OCC(=O)Nc2ccc(Cl)cc2)cc1` is 43.32%. Still for that read-out and setting: the figure for `COc1ccc(/C=C/C(C)=N/OCC(=O)Nc2ccc(OC)cc2)cc1` is 37.25%; for `COc1ccc(/C=C/C(C)=N/OCC(=O)O)cc1` it is 7.35%; for `CC(/C=C/c1ccccc1)=N\OC(C)C(=O)O` (centres undefined) it is 40.85%.

A word on the ED50: it is the dose at which the effect has come halfway, by size or by number of responders. Broadly, the inhibition in vivo is the drop in the measured response relative to a control, in per cent. What is called LD50 is the dose at which mortality reaches 50%. For the molecule `CC(/C=C/c1ccc(Cl)cc1)=N\OC(C)C(=O)O` (centres undefined), the ED50 in data set [2] is 29.9 mg/kg. Also, in data set [1], the “inhibition (INH)” value is reported as 66.7%. Also, the inhibition in vivo at 45 mg/kg was 66.7% in data set [3] and 20.3% in data set [7]. In [4], the Activity is reported as 8.1 mm. Also, the LD50 at 24 h in data set [5] stood at 745 mg/kg. Also, the inhibition in vivo at 100 mg/kg in [6] is 39.1%. Besides, the inhibition in vivo at 30 mg/kg in data set [8] came out at 45.1%. For the same molecule, the inhibition in vivo at 75 mg/kg in data set [9] was found to be 75.2%. Besides, in data set [10], the selectivity ratio was determined as 24.9. For `COc1ccc(/C=C/C(C)=N/OC(C)C(=O)O)cc1` (centres undefined), the “inhibition (INH)” value in data set [1] was 45.38%.

With `CC(/C=C/c1ccccc1)=N\OCC(=O)O`, the “inhibition (INH)” value in data set [1] is 45.62%.

In the case of `CC(/C=C/c1ccc(Cl)cc1)=N\OCC(=O)O`, the “inhibition (INH)” value in [1] is 50.57%. Same read-out and setting: the figure for `CC(/C=C/c1ccccc1)=N\OCC(=O)Nc1ccc(Cl)cc1` is 28.66%. `COc1ccc(NC(=O)CO/N=C(C)/C=C/c2ccccc2)cc1`: in data set [1], the “inhibition (INH)” value came out at 49.64%. On the same count and under the same terms, as for `CC(/C=C/c1ccc(Cl)cc1)=N\OCC(=O)Nc1ccccc1`, the figure is 29.45%. On the same count and under the same terms, the figure for `COc1ccc(/C=C/C(C)=N/OC(C)C(N)=O)cc1` (centres undefined) is 58.53%; for `CC(/C=C/c1ccccc1)=N\OCC(=O)NC(C)C` it is 30.93%; for `CC(/C=C/c1ccc(Cl)cc1)=N\OCC(=O)NC(C)C` it is 28.49%. On the same count and under the same terms, as for `CC(/C=C/c1ccc(Cl)cc1)=N\OC(C)C(=O)NN` (centres undefined), the figure is 43.49%; as for `COc1ccc(/C=C/C(C)=N/OC(C)C(=O)NN)cc1` (centres undefined), 38.76%. For `COc1ccc(/C=C/C(C)=N/OCC(=O)NC(C)C)cc1`, in data set [1], the “inhibition (INH)” value was 41.68%. Turning to `CC(/C=C/c1ccc(Cl)cc1)=N\OC(C)C(=O)NC(C)C` (centres undefined), the “inhibition (INH)” value in data set [1] was 42.84%. On the same count and under the same terms, as for `CCOC(=O)CO/N=C(C)/C=C/c1ccccc1`, the figure is 29.76%; as for `COc1ccc(/C=C/C(C)=N/OC(C)C(=O)NC(C)C)cc1` (centres undefined), 27.53%. With `CC(/C=C/c1ccc(Cl)cc1)=N\OCC(=O)NN`, the “inhibition (INH)” value in data set [1] is recorded as 21.76%. For `CC(/C=C/c1ccccc1)=N\OCC(N)=O`, the “inhibition (INH)” value in [1] came to 49.71%. On the same count and under the same terms, as for `CC(/C=C/c1ccccc1)=N\OC(C)C(=O)NC(C)C` (centres undefined), the figure is 37.38%; as for `COc1ccc(/C=C/C(C)=N/OCC(=O)NN)cc1`, 24.44%. On the same count and under the same terms, the figure for `CC(/C=C/c1ccccc1)=N\OC(C)C(=O)NN` (centres undefined) is 56.27%; for `CC(/C=C/c1ccc(Cl)cc1)=N\OCC(N)=O` it is 50.77%. The same measure, in the same setting: as for `COc1ccc(/C=C/C(C)=N/OCC(N)=O)cc1`, the figure is 38.21%; as for `CC(/C=C/c1ccc(Cl)cc1)=N\OCC(=O)Nc1ccc(Cl)cc1`, 40.89%; as for `COc1ccc(NC(=O)CO/N=C(C)/C=C/c2ccc(Cl)cc2)cc1`, 48.16%.

As to `CC(/C=C/c1ccccc1)=N\OCC(=O)NN`, the “inhibition (INH)” value in [1] was found to be 29.01%. For `CC(/C=C/c1ccccc1)=N\OCC(=O)Nc1ccccc1`, the “inhibition (INH)” value in [1] stood at 35.43%. As to `CC(/C=C/c1ccccc1)=N\OC(C)C(N)=O` (centres undefined), in [2], the ED50 worked out at 34.3 mg/kg. Also, in data set [1], the “inhibition (INH)” value was determined as 63.23%. Further, in [4], the Activity was 0.3 mm. Besides, the LD50 at 24 h in data set [5] is 745 mg/kg. Also, in data set [6], the inhibition in vivo at 100 mg/kg is 82.5%. Further, the inhibition in vivo at 37 mg/kg in [11] amounted to 63.2%; in data set [12], 53.6%. The inhibition in vivo at 30 mg/kg in data set [8] stood at 37.7%. The inhibition in vivo at 75 mg/kg in [9] was found to be 69.1%. For the same molecule, the selectivity ratio in data set [10] was 20.1. For `CCOC(=O)CO/N=C(C)/C=C/c1ccc(Cl)cc1`, the “inhibition (INH)” value in data set [1] stood at 26.23%.

Regarding `CCOC(=O)CO/N=C(C)/C=C/c1ccc(OC)cc1`, the “inhibition (INH)” value in data set [1] turned out to be 22.14%.

With `CCOC(=O)C(C)O/N=C(C)/C=C/c1ccccc1` (centres undefined), the “inhibition (INH)” value in [1] stood at 33.2%.

With `CCOC(=O)C(C)O/N=C(C)/C=C/c1ccc(Cl)cc1` (centres undefined), the “inhibition (INH)” value in data set [1] was 44.52%.

For `CCOC(=O)C(C)O/N=C(C)/C=C/c1ccc(OC)cc1` (centres undefined), in data set [1], the “inhibition (INH)” value is 21.66%.

As for `O=C([O-])Cc1ccccc1Nc1c(Cl)cccc1Cl.[Na+]` [DICLOFENAC SODIUM], in data set [2], the 50% effective dose (ED50) worked out at 30.6 mg/kg. For the same molecule, the inhibition in vivo at 50 mg/kg in data set [13] was determined as 71.1%; in [15], 72.1%. In addition, in data set [14], the “inhibition (INH)” value was determined as 72.13%. For the same molecule, the Activity in [4] amounted to 7.9 mm. For the same molecule, the inhibition in vivo at 30 mg/kg in [8] came to 46%. The inhibition in vivo at 75 mg/kg in data set [9] turned out to be 80.2%.
